Measured values: the M2OR odorant receptor database

Each compound was assayed on T1, OR5K2 L197M. Conditions: stereoisomer not certain.
T1 sequence (whole entry): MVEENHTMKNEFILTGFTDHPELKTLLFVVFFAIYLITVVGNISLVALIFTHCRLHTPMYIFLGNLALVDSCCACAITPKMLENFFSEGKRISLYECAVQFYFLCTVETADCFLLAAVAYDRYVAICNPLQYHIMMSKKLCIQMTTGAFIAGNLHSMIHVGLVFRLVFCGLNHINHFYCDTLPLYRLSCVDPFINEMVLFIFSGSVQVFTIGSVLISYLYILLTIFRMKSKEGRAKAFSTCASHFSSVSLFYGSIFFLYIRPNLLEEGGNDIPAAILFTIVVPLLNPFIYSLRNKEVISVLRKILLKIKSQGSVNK
How it was run: (§1)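 Whether a receptor–molecule pair is responsive (active) rests on the original authors' judgment that its measured signal was statistically different from baseline. Pairs without that judgment are non-responsive (inactive). Sources used varied assay methods, commonly transient luciferase assays in mammalian cell lines.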
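Note: active if original authors judged signal statistically different from baseline.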

Odorant receptor agonist call, inactive:
CC1=C(O)C(=O)C(C)O1 (stereo not given)
CCC1OC(C)=C(O)C1=O (stereo not given)
CCC1OC(=O)C(O)=C1C (stereo not given)
CC1=C(O)C(=O)OC1C (stereo not given)
CC1=NC(C)C(C)S1 (stereo not given)
Cc1cnc(C)c(C)n1
CCCC(S)CCOC(C)=O (stereo not given)
CCCCCCC=CCCC=O

Each compound was assayed against T2, OR5K3 (Homo sapiens) (UniProt A6NET4). Conditions: stereoisomer not certain.
T2 sequence (whole entry): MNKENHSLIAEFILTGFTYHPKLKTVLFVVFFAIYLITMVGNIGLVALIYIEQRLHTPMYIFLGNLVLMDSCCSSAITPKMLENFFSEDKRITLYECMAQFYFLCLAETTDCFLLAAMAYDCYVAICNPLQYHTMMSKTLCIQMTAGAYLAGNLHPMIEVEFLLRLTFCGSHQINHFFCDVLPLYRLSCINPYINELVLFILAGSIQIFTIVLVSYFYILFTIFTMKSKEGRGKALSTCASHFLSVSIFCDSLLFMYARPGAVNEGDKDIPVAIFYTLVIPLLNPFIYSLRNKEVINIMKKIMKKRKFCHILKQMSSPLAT
How it was run: as §1

Odorant receptor agonist call, inactive:
CC(CO)CS (stereo not given)
CC1CCCCCCCCCCCCC(=O)C1 (stereo not given)
CCC(C)c1nccnc1OC (stereo not given)
CC1=C(O)C(=O)C(C)O1 (stereo not given)
Cc1cnc(C)cn1
CCc1nccnc1CC
CC(=O)c1cnccn1
CCC1OC(C)=C(O)C1=O (stereo not given)
CCc1nccnc1C(C)=O
CC(=O)c1c(C)c([N+](=O)[O-])c(C(C)(C)C)c([N+](=O)[O-])c1C
CC1CCc2nccnc21 (stereo not given)
CCC1OC(=O)C(O)=C1C (stereo not given)
CC1=C(O)C(=O)OC1C (stereo not given)
COc1nccnc1C(C)C
Cc1nccnc1C
COc1nccnc1CC(C)C
CCC(S)C(C)CO (stereo not given)
CCCCCC(=O)C(C)C(C)=O (stereo not given)
COc1cnccn1
C=Cc1cnccn1
CCCCC(S)C(C)CO (stereo not given)
CC1=NC(C)C(C)S1 (stereo not given)
Cc1cnc(C)c(C)n1
Cc1cncc(C)n1
CC(=O)c1nccnc1C
CCc1nccnc1OC
CCCC(S)CCOC(C)=O (stereo not given)
Cc1cnccn1
CCCCCC(S)C(C)CO (stereo not given)
CCc1nccnc1C
CCCCCCC=CCCC=O

Each compound was assayed against T3, OR5K4 (Homo sapiens) (UniProt A6NMS3). Conditions: stereoisomer not certain.
T3 sequence (whole entry): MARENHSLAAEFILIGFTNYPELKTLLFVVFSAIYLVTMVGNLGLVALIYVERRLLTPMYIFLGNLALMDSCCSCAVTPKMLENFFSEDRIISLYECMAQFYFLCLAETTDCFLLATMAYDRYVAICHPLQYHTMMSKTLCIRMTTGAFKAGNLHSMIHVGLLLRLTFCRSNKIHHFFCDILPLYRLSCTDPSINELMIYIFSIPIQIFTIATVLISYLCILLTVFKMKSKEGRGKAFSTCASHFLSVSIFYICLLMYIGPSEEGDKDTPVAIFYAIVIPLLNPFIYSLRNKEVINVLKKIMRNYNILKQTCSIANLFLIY
How it was run: as §1

Odorant receptor agonist call, inactive:
CC(CO)CS (stereo not given)
CC1CCCCCCCCCCCCC(=O)C1 (stereo not given)
CCC(C)c1nccnc1OC (stereo not given)
CC1=C(O)C(=O)C(C)O1 (stereo not given)
Cc1cnc(C)cn1
CCc1nccnc1CC
CC(=O)c1cnccn1
CCC1OC(C)=C(O)C1=O (stereo not given)
CCc1nccnc1C(C)=O
CC(=O)c1c(C)c([N+](=O)[O-])c(C(C)(C)C)c([N+](=O)[O-])c1C
CC1CCc2nccnc21 (stereo not given)
CCC1OC(=O)C(O)=C1C (stereo not given)
CC1=C(O)C(=O)OC1C (stereo not given)
COc1nccnc1C(C)C
Cc1nccnc1C
COc1nccnc1CC(C)C
CCC(S)C(C)CO (stereo not given)
CCCCCC(=O)C(C)C(C)=O (stereo not given)
COc1cnccn1
C=Cc1cnccn1
CCCCC(S)C(C)CO (stereo not given)
CC1=NC(C)C(C)S1 (stereo not given)
Cc1cnc(C)c(C)n1
Cc1cncc(C)n1
CC(=O)c1nccnc1C
CCc1nccnc1OC
CCCC(S)CCOC(C)=O (stereo not given)
Cc1cnccn1
CCCCCC(S)C(C)CO (stereo not given)
CCc1nccnc1C
CCCCCCC=CCCC=O
